Experimental data as given in ChEMBL document CHEMBL3612023, “Synthesis and in vitro characterization of novel fluorinated derivatives of the TSPO 18 kDa ligand SSR180575” (Eur J Med Chem, 2015).

How the values were obtained:
[1] = n-octanol/buffer partition coefficient, log D of the compound at pH 7.4 by HPLC method; assay type: physicochemical
[2] = Biotransformation in CD1 mouse liver microsomes at 5 uM measured at 20 mins by HPLC/ESI-MS/MS analysis; assay type: ADME; conditions: read-out: Drug metabolism
How it was run: (§1)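 Hepatic microsomes (male CD1 mouse, male Sprague-Dawley rat, or pooled human) at 1 mg/mL protein with 1 mg/mL BSA; substrate 5 µM. Reference sample held 0 min without cofactor; test sample run 20 min with 1 mM NADPH. Reaction quenched with 1 volume ACN, proteins spun out, supernatant analysed by HPLC/ESI-MS/MS in positive SIR. % biotransformation = (1 − area B/area A) × 100.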

[3] = Biotransformation in human liver microsomes at 5 uM measured at 20 mins by HPLC/ESI-MS/MS analysis; assay type: ADME; conditions: read-out: Drug metabolism; how it was run: as §1
[4] = Biotransformation in Sprague-Dawley rat liver microsomes at 5 uM measured at 20 mins by HPLC/ESI-MS/MS analysis; assay type: ADME; conditions: read-out: Drug metabolism; how it was run: as §1

Molecule `COc1ccc(-n2nc(CC(=O)N(C)C)c3c4ccc(Cl)cc4n(C)c3c2=O)cc1` has a logD [1] of 3.01, a metabolised at 20 min, 5 µM [2] of 22% and a metabolised at 20 min, 5 µM [3] of 22%. For the same molecule, the metabolised at 20 min, 5 µM [4] was 4%.
`CN(C)C(=O)Cc1nn(-c2ccc(OCCF)cc2)c(=O)c2c1c1ccc(Cl)cc1n2C` gave a logD [1] of 3.12, a metabolised at 20 min, 5 µM [2] of 0% and a metabolised at 20 min, 5 µM [3] of 0%. The metabolised at 20 min, 5 µM [4] was 2%.
For `CN(C)C(=O)Cc1nn(-c2ccc(OCCCF)cc2)c(=O)c2c1c1ccc(Cl)cc1n2C`, the logD [1] was 3.48, the metabolised at 20 min, 5 µM [2] was 4% and the metabolised at 20 min, 5 µM [3] was 4%. For the same molecule, the metabolised at 20 min, 5 µM [4] was 3%.
With `CN(C)C(=O)Cc1nn(-c2ccc(OCCCCF)cc2)c(=O)c2c1c1ccc(Cl)cc1n2C` the logD [1] was 3.75, the metabolised at 20 min, 5 µM [2] was 1% and the metabolised at 20 min, 5 µM [3] was 16%. It also gave a metabolised at 20 min, 5 µM [4] of 13%.
For `CN(C)C(=O)Cc1nn(-c2ccc(OC/C=C/CF)cc2)c(=O)c2c1c1ccc(Cl)cc1n2C`, the logD [1] was 3.62, the metabolised at 20 min, 5 µM [2] was 53% and the metabolised at 20 min, 5 µM [3] was 76%. It also gave a metabolised at 20 min, 5 µM [4] of 41%.
Molecule `CN(C)C(=O)Cc1nn(-c2ccc(OCC#CCF)cc2)c(=O)c2c1c1ccc(Cl)cc1n2C` has a logD [1] of 3.54, a metabolised at 20 min, 5 µM [2] of 42% and a metabolised at 20 min, 5 µM [3] of 47%. The metabolised at 20 min, 5 µM [4] was 25%.
`CN(C)C(=O)Cc1nn(-c2ccc(OCCOCCF)cc2)c(=O)c2c1c1ccc(Cl)cc1n2C` showed a logD [1] of 3.11, a metabolised at 20 min, 5 µM [2] of 17% and a metabolised at 20 min, 5 µM [3] of 17%. The metabolised at 20 min, 5 µM [4] was 11%.
With `CN(C)C(=O)Cc1nn(-c2ccc(OCCOCCOCCF)cc2)c(=O)c2c1c1ccc(Cl)cc1n2C` the logD [1] was 3.08, the metabolised at 20 min, 5 µM [2] was 69% and the metabolised at 20 min, 5 µM [3] was 81%. The metabolised at 20 min, 5 µM [4] was 52%.
In the case of `CN(C)C(=O)Cc1nn(-c2ccccc2)c(=O)c2c1c1ccc(Cl)cc1n2CCF`, the logD [1] is reported as 3.09, the metabolised at 20 min, 5 µM [2] is reported as 5% and the metabolised at 20 min, 5 µM [3] is reported as 19%. For the same molecule, the metabolised at 20 min, 5 µM [4] was 14%.
With `CN(C)C(=O)Cc1nn(-c2ccccc2)c(=O)c2c1c1ccc(Cl)cc1n2CCCF` the logD [1] was 3.38.
In the case of `CN(C)C(=O)Cc1nn(-c2ccccc2)c(=O)c2c1c1ccc(Cl)cc1n2CCCCF`, the logD [1] is reported as 3.66.
For `CN(C)C(=O)Cc1nn(-c2ccccc2)c(=O)c2c1c1ccc(Cl)cc1n2C/C=C/CF`, the logD [1] was 3.48, the metabolised at 20 min, 5 µM [2] was 31% and the metabolised at 20 min, 5 µM [3] was 38%. The metabolised at 20 min, 5 µM [4] was 44%.
For `CN(C)C(=O)Cc1nn(-c2ccccc2)c(=O)c2c1c1ccc(Cl)cc1n2CC#CCF`, the logD [1] was 3.44, the metabolised at 20 min, 5 µM [2] was 39% and the metabolised at 20 min, 5 µM [3] was 30%. For the same molecule, the metabolised at 20 min, 5 µM [4] was 26%.
`CN(C)C(=O)Cc1nn(-c2ccccc2)c(=O)c2c1c1ccc(Cl)cc1n2CCOCCF` showed a logD [1] of 3.2.
Molecule `CN(C)C(=O)Cc1nn(-c2ccccc2)c(=O)c2c1c1ccc(Cl)cc1n2CCOCCOCCF` has a logD [1] of 3.19.
Work on `CN(C)C(=O)Cc1nn(-c2ccccc2)c(=O)c2c1c1ccc(Cl)cc1n2C` yielded a logD [1] of 2.97, a metabolised at 20 min, 5 µM [2] of 21% and a metabolised at 20 min, 5 µM [3] of 10%. It also gave a metabolised at 20 min, 5 µM [4] of 14%.
